S1P4 ag – S1P4 receptor agonists, primary screen, cell-based; Sphingosine 1-phosphate receptor 4 (Homo sapiens), O95977; S1P4-expressing cell line, agonist reporter assay; activation, % at 4.98 µM; 220,000 compounds, 0.35% hits; in the data active means activation above about 11%;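 further: 0% = DMSO vehicle and 100% = reference agonist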
NPY Y2 blocker – NPY-Y2 receptor antagonists, primary screen, cell-based. 140,000 compounds, 0.99% hits. Neuropeptide Y receptor type 2 (Homo sapiens), P49146. NPY-Y2 expressing cells, antagonist mode. AID 793, 2007. inhibition, % at 2.7 µM; in the data active means inhibition above about 17%;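 further: 0% = vehicle with agonist challenge and 100% = reference antagonist with challenge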
Target sequence (P49146 whole entry, looked up): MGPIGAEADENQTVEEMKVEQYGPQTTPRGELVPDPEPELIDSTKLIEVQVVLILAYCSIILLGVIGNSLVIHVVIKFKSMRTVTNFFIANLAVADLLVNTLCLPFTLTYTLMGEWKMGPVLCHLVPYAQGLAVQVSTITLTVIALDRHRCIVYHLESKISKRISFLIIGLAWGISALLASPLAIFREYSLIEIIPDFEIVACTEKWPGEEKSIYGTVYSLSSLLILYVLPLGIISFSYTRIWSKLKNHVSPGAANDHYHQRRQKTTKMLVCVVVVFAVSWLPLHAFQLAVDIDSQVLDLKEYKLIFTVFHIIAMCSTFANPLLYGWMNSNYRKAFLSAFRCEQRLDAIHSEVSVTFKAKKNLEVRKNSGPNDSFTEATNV
NPY-Y1 PAM-ag – NPY-Y1 receptor potentiators or agonists, primary screen, cell-based | NPY-Y1 expressing cells, potentiator/agonist activation | activation, % at 3.6 µM | 220,000 compounds, 0.37% hits; in the data active means activation above about 33%, passing the limit was not always enough;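 further: cells stimulated with NPY at EC10 then isoproterenol at EC100; 0% = low agonist plus stimulus and 100% = saturating agonist plus stimulus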
S1P4 antag – S1P4 receptor antagonists, primary screen, cell-based; inhibition, % at 4.98 µM; Sphingosine 1-phosphate receptor 4 (Homo sapiens), O95977; S1P4-expressing cells, antagonist mode, reporter read-out; 220,000 compounds, 0.26% hits; in the data active means inhibition above about 29%;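 further: 0% = wells stimulated with agonist and 100% = vehicle wells without agonist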
NPY Y1 blocker – NPY-Y1 receptor antagonists, primary screen, cell-based | HEK293-CNG Y1 cells, membrane potential fluorescence; NPY at EC95, then isoproterenol | inhibition, % at 3.6 µM | 200,000 compounds, 1% hits | AID 1040, 2008;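 active means inhibition above the campaign mean inhibition of all tested compounds plus 3 SD, cut at about 20% in these data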;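 further: 0% = DMSO wells given NPY plus isoproterenol and 100% = isoproterenol alone without NPY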
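Benchmarks – high control isoproterenol alone, low control NPY with isoproterenol · Material – HEK293 Y1/CNG channel cell line · Times – dye 3 h, compound 60 min room temperature, stimulation 45 min · Probe or stimulus – NPY (25 nM), isoproterenol (1 µM), Ro 20-1724 (25 µM) · Evaluation – % inhibition of NPY effect · Signal – fluorescence, membrane potential probe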
NPY2 pot ag – NPY-Y2 potentiators or agonists, primary screen, cell-based; Neuropeptide Y receptor type 2 (Homo sapiens), P49146; cells expressing NPY-Y2, potentiator/agonist read-out; activation, % at 3.6 µM; 220,000 compounds, 0.45% hits; AID 1359, 2008; in the data active means activation above about 27%;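 further: cells stimulated with NPY near EC25 plus isoproterenol at EC100; 0% = vehicle plus submaximal agonist and 100% = vehicle plus saturating agonist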
* marks the source's active call; other numbers are inactive results; . = no result shown. Shown are actives, neighbours in structure and some others; about 2.4% of the full set was active somewhere.

SMILES | S1P4 ag | NPY Y2 blocker | NPY-Y1 PAM-ag | S1P4 antag | NPY Y1 blocker | NPY2 pot ag
Cc1cccc(OCC(=O)O/N=C(\N)Cc2ccc(Cl)cc2)c1 | 2 | 23* | -29 | 7 | 16 | -33
C#CCn1c(S(=O)(=O)Cc2ccc(F)cc2)nc(-c2ccccc2)c1-c1ccccc1 | 0 | 4 | 0 | -8 | 21* | -14
Cc1cc(NC(=O)c2cc(-c3ccccc3C)nc3ccccc23)no1 | 1 | 1 | -5 | -2 | 0 | -6
O=C(COc1ccc(Cl)cc1)NCCSCc1cccc(Cl)c1 | 2 | 17* | -31 | 5 | 11 | -20
CCSc1nc(-c2ccc(OC)cc2)cc(-c2ccccc2)c1C#N | 2 | 1 | -49 | -13 | -4 | -17
CC(=O)NCCn1c(SCc2ccccc2F)nc2ccccc2c1=O | 1 | 2 | 77* | 2 | -6 | 102*
O=S(=O)(Nc1ccccn1)c1cnc(Cl)c(Br)c1 | -1 | 3 | -4 | -6 | 0 | -7
O=C(COc1ccc2ccccc2c1)NNC(=O)Cc1cccc2ccccc12 | 0 | 7 | -16 | 2 | 14 | -28
COc1cc2c(cc1OC)-c1cc(N3CCCc4ccccc43)nc(=O)n1CC2 | 3 | 136* | -40 | -18 | 123* | -10
CCCN(CCC)CCOc1cc(C)ccc1C(C)C | 0 | 27* | -16 | -22 | 28* | -6
COc1ccc(Nc2nc(N3CCCCC3)c3ccccc3n2)cc1 | -1 | 41* | -44 | -5 | 34* | -2
Nn1cc(-c2ccccc2)nc1SCC(=O)Nc1ccc(S(N)(=O)=O)cc1 | 0 | . | 21 | -8 | . | 6
COc1ccccc1NS(=O)(=O)c1cc(NC(=O)Nc2ccccc2)ccc1N1CCCCC1 | -1 | 1 | 58* | 28 | -9 | 46*
O=C(/C=C/c1ccc(Cl)cc1)NC(=S)NN1CCCCC1c1cccnc1 (configuration not stated) | 4 | 40* | -34 | -4 | 2 | -6
CCOC(=O)Cn1c(=O)oc2cc(S(=O)(=O)Nc3c(C)cc(C)cc3C)ccc21 | -1 | 0 | 38* | -12 | -8 | 24
Cc1ccc(NC(=O)COc2ccc(Br)cc2C)cc1 | -2 | 4 | -32 | -14 | 10 | -20
CCOC(=O)N1CCN(CC(O)COc2cc(C)ccc2C(C)C)CC1 (configuration not stated) | -1 | 0 | 92* | -2 | -13 | 81*
Cc1sc2ncnc(NCCc3ccc(S(N)(=O)=O)cc3)c2c1C | 2 | 4 | -38 | -55 | -2 | -1
CCc1nc2sc(C(C)=O)c(N)c2c2c1CCCC2 | 0 | . | 6 | 7 | . | -17
Cc1cc(NC(=O)c2c(F)cccc2F)n(-c2nc3ccccc3[nH]2)n1 | 2 | 8 | -17 | -4 | -1 | -6
Cc1cc(NC(=O)c2cc(-c3ccc(C)s3)nc3ccccc23)no1 | 0 | 6 | -18 | -4 | 4 | -28
CCN1/C(=C2\OC(=S)N(C)C2=O)C=Cc2ccccc21 | 2 | . | 5 | -9 | -4 | -6
Brc1ccc(-c2csc(/N=C/N3CCOCC3)n2)cc1 | -2 | 8 | -23 | 0 | 35* | -12
Cc1ccc(CN(C)C(=O)c2ccc3c(c2)NC(=O)CS3)o1 | 0 | . | 8 | -6 | . | 14
CCOC(=O)c1cnc2ccc(OC)cc2c1NCc1ccccc1 | 1 | 19* | -75 | 4 | 27* | -51
SMILES | S1P4 ag | NPY Y2 blocker | NPY-Y1 PAM-ag | S1P4 antag | NPY Y1 blocker | NPY2 pot ag
Cn1c(N)c(C(=O)COC(=O)CCCc2c[nH]c3ccccc23)c(=O)n(C)c1=O | -1 | 20* | -45 | -11 | 30* | -29
CC1CCCc2sc3nc(N4CCN(CCO)CC4)n4ncnc4c3c21 (configuration not stated) | 0 | 25* | -51 | -7 | 40* | -29
O=C(Nc1ccccc1)C1C2CCC3C(CCC21)C3(Cl)Cl (configuration not stated) | -4 | 14 | -1 | 23 | 21* | -17
Cc1nc(-c2ccccc2)sc1C(=O)CSc1ccccc1 | -1 | 24* | -31 | -6 | 21* | -9
C=CCN=c1scc(-c2ccc3c(c2)NC(=O)CO3)n1/N=C(\C)c1ccccn1 | -3 | . | 16 | -5 | -6 | 34*
O=c1[nH]c2ccc(Cl)cc2c(O)c1-c1ccccc1 | 1 | 18* | 13 | -11 | 3 | 1
COc1ccccc1/C=C/C(=O)OCc1nc2ccccc2c(=O)[nH]1 | -1 | . | -23 | -5 | 4 | -1
CC(C)CC(=O)NC(=S)Nc1ccc(S(=O)(=O)Nc2nccs2)cc1 | 0 | 2 | -12 | -20 | 5 | 0
O=C(c1ccc(-c2cc(Cl)ccc2Cl)o1)N1CCOCC1 | -1 | . | -12 | -7 | 20* | -9
COC(=O)COc1ccc(NS(=O)(=O)c2cccc([N+](=O)[O-])c2)cc1 | 0 | . | 35* | -4 | -2 | 48*
c1ccc(-c2ccccc2OCCOCCN2CCc3ccccc3C2)cc1 | 0 | . | -11 | 11 | 16 | -11
CC(C)NC(=O)COC(=O)C1CSC2(c3ccc(Br)cc3)CCC(=O)N12 (configuration not stated) | -1 | . | 6 | -23 | 6 | 1
C=CCN=c1scc(-c2ccc(F)cc2)n1/N=C/c1ccccn1 | -1 | 6 | 60* | -9 | -12 | 33*
CN(C)c1ccc(/C=N/OC(=O)Nc2ccccc2Cl)cc1 | 1 | . | -27 | -25 | -1 | -6
COc1cccc(CNCCc2c[nH]c3ccccc23)c1OCc1ccccc1 | -4 | 24* | -51 | -3 | 50* | -15
CCCCOn1c(C)c(C(=O)OCC)c2c3nonc3ccc21 | 1 | 23* | -67 | 1 | 67* | -45
Cc1nc(SCC(=O)NCc2ccco2)c2c3c(sc2n1)CCCC3 | 2 | 24* | -11 | -1 | 25* | -17

High-throughput results deposited in PubChem BioAssay by The Scripps Research Institute Molecular Screening Center.
